Assay results published in ChEMBL document CHEMBL4270599, “Synthesis of a 3'-C-ethynyl-β-d-ribofuranose purine nucleoside library: Discovery of C7-deazapurine analogs as potent antiproliferative nucleosides” (Eur J Med Chem, 2018).

Legend:
NCI-H460 = assay: Cytotoxicity against human NCI-H460 cells after 48 hrs by SRB assay; type: functional; details: NCI-H460, 48 h
KM12 [1] = assay: Growth inhibition of human KM12 cells assessed as cell growth at 10^-4 M incubated for 48 hrs by sulforhodamine B assay relative to control; type: functional; details: KM12, 48 h, read-out: Activity
786-0 = assay: Growth inhibition of human 786-0 cells assessed as cell growth at 10^-8 M incubated for 48 hrs by sulforhodamine B assay relative to control; type: functional; details: 786-0, 48 h, read-out: Activity
CCRF-CEM [2] = assay: Cytotoxicity against human CCRF-CEM cells after 48 hrs by SRB assay; type: functional
PC-3 = assay: Growth inhibition of human PC3 cells assessed as cell growth at 10^-4 M incubated for 48 hrs by sulforhodamine B assay relative to control; type: functional; details: PC-3, 48 h, read-out: Activity
Hs-578T [3] = assay: Cytotoxicity against human Hs 578T cells after 48 hrs by SRB assay; type: functional
CCRF-CEM [4] = assay: Growth inhibition of human CCRF-CEM cells assessed as cell growth at 10^-5 M incubated for 48 hrs by sulforhodamine B assay relative to control; type: functional; details: read-out: Activity
COLO 205 = assay: Cytotoxicity against human COLO205 cells after 48 hrs by SRB assay; type: functional; details: COLO 205, 48 h
OVCAR-5 [5] = assay: Growth inhibition of human OVCAR5 cells assessed as cell growth at 10^-7 M incubated for 48 hrs by sulforhodamine B assay relative to control; type: functional; details: OVCAR-5, 48 h, read-out: Activity
Malme-3M [6] = assay: Growth inhibition of human MALME-3M cells assessed as cell growth at 10^-8 M incubated for 48 hrs by sulforhodamine B assay relative to control; type: functional; details: read-out: Activity
OVCAR-5 [7] = assay: Growth inhibition of human OVCAR5 cells assessed as cell growth at 10^-5 M incubated for 48 hrs by sulforhodamine B assay relative to control; type: functional; details: OVCAR-5, 48 h, read-out: Activity
SF-268 = assay: Growth inhibition of human SF268 cells assessed as cell growth at 10^-5 M incubated for 48 hrs by sulforhodamine B assay relative to control; type: functional; details: SF-268, 48 h, read-out: Activity
K562 = assay: Growth inhibition of human K562 cells assessed as cell growth at 10^-4 M incubated for 48 hrs by sulforhodamine B assay relative to control; type: functional; details: K562, 48 h, read-out: Activity
HL-60(TB) [8] = assay: Growth inhibition of human HL-60(TB) cells assessed as cell growth at 10^-6 M incubated for 48 hrs by sulforhodamine B assay relative to control; type: functional; details: HL-60, 48 h, read-out: Activity
LOX IMVI = assay: Growth inhibition of human LOXIMVI cells assessed as cell growth at 10^-7 M incubated for 48 hrs by sulforhodamine B assay relative to control; type: functional; details: read-out: Activity
SF-539 = assay: Growth inhibition of human SF539 cells assessed as cell growth at 10^-8 M incubated for 48 hrs by sulforhodamine B assay relative to control; type: functional; details: SF-539, 48 h, read-out: Activity
Hs-578T [9] = assay: Growth inhibition of human Hs 578T cells assessed as cell growth at 10^-8 M incubated for 48 hrs by sulforhodamine B assay relative to control; type: functional; details: read-out: Activity
Malme-3M [10] = assay: Growth inhibition of human MALME-3M cells assessed as cell growth at 10^-7 M incubated for 48 hrs by sulforhodamine B assay relative to control; type: functional; details: read-out: Activity
HMEC-1 = assay: Antiproliferative activity against HMEC1 cells after 4 days by Coulter counter method; type: cell-based; details: Homo sapiens, HMEC-1, 96 h
In short: (§1)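 Primary HUVEC, primary HMVEC-d and the HMEC-1 line seeded at 20,000 cells/well in gelatin-coated plates in EC growth medium (EGM2). After overnight incubation, 5-fold compound dilutions added. Cells proliferated four days with compound, then trypsinized and counted by Coulter counter to derive IC₅₀.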

KM12 [11] = assay: Growth inhibition of human KM12 cells assessed as cell growth at 10^-7 M incubated for 48 hrs by sulforhodamine B assay relative to control; type: functional; details: KM12, 48 h, read-out: Activity
MDA-MB-435 = assay: Growth inhibition of human MDA-MB-435 cells assessed as cell growth at 10^-7 M incubated for 48 hrs by sulforhodamine B assay relative to control; type: functional; details: MDA-MB-435, 48 h, read-out: Activity
HCT-116 = assay: Growth inhibition of human HCT116 cells assessed as cell growth at 10^-5 M incubated for 48 hrs by sulforhodamine B assay relative to control; type: functional; details: HCT-116, 48 h, read-out: Activity
MCF7 [12] = assay: Growth inhibition of human MCF7 cells assessed as cell growth at 10^-4 M incubated for 48 hrs by sulforhodamine B assay relative to control; type: functional; details: MCF7, 48 h, read-out: Activity
SK-OV-3 [13] = assay: Cytotoxicity against human SKOV3 cells after 48 hrs by SRB assay; type: functional; details: SK-OV-3, 48 h
SK-MEL-28 = assay: Growth inhibition of human SK-MEL-28 cells assessed as cell growth at 10^-7 M incubated for 48 hrs by sulforhodamine B assay relative to control; type: functional; details: SK-MEL-28, 48 h, read-out: Activity
SK-OV-3 [14] = assay: Growth inhibition of human SKOV3 cells assessed as cell growth at 10^-7 M incubated for 48 hrs by sulforhodamine B assay relative to control; type: functional; details: SK-OV-3, 48 h, read-out: Activity
NCI-H322M = assay: Growth inhibition of human NCI-H322M cells assessed as cell growth at 10^-6 M incubated for 48 hrs by sulforhodamine B assay relative to control; type: functional; details: read-out: Activity
MDA-MB-231 = assay: Cytotoxicity against human MDA-MB-231 cells after 48 hrs by SRB assay; type: functional; details: MDA-MB-231, 48 h
MCF7 [15] = assay: Growth inhibition of human MCF7 cells assessed as cell growth at 10^-5 M incubated for 48 hrs by sulforhodamine B assay relative to control; type: functional; details: MCF7, 48 h, read-out: Activity
KM12 [16] = assay: Growth inhibition of human KM12 cells assessed as cell growth at 10^-6 M incubated for 48 hrs by sulforhodamine B assay relative to control; type: functional; details: KM12, 48 h, read-out: Activity
A498 = assay: Growth inhibition of human A498 cells assessed as cell growth at 10^-6 M incubated for 48 hrs by sulforhodamine B assay relative to control; type: functional; details: A498, 48 h, read-out: Activity
HL-60(TB) [17] = assay: Growth inhibition of human HL-60(TB) cells assessed as cell growth at 10^-7 M incubated for 48 hrs by sulforhodamine B assay relative to control; type: functional; details: HL-60, 48 h, read-out: Activity
[18] = Antiproliferative activity against HMVEC-d cells after 4 days by Coulter counter method; type: cell-based; details: Homo sapiens, 96 h; in short: as §1
[19] = read-out: LC50 (the source's name)
[20] = read-out: pLC50 (the source's name) (converted)

Compound: C#C[C@@]1(O)[C@@H](CO)O[C@@H](n2cc(F)c3c(N)ncnc32)[C@@H]1O
- CC50 (NCI-H460; [19]): > 100000 nM
- TGI (NCI-H460; read-out: TGI): 10200 nM
- GI50 (NCI-H460; read-out: pGI50 (converted)): 229 nM
- TGI (NCI-H460; read-out: pTGI (converted)): 10200 nM
- growth at 100 µM (KM12 [1]): -10%
- growth at 0.01 µM (786-0): 94%
- TGI (CCRF-CEM [2]; read-out: TGI): > 100000 nM
- GI50 (CCRF-CEM [2]; read-out: pGI50 (converted)): 339 nM
- CC50 (CCRF-CEM [2]; [20]): > 100000 nM
- TGI (CCRF-CEM [2]; read-out: pTGI): > 100000 nM
- growth at 100 µM (PC-3): -31%
- CC50 (Hs-578T [3]; [19]): > 100000 nM
- TGI (Hs-578T [3]; read-out: TGI): > 100000 nM
- GI50 (Hs-578T [3]; read-out: pGI50 (converted)): 3980 nM
- TGI (Hs-578T [3]; read-out: pTGI): > 100000 nM
- growth at 10 µM (CCRF-CEM [4]): 5%
- GI50 (COLO 205; read-out: GI50): 263 nM
- TGI (COLO 205; read-out: TGI): 1300 nM
- GI50 (COLO 205; read-out: pGI50 (converted)): 263 nM
- CC50 (COLO 205; [20]): 9330 nM
- TGI (COLO 205; read-out: pTGI (converted)): 1290 nM
- growth at 0.1 µM (OVCAR-5 [5]): 108%
- growth at 0.01 µM (Malme-3M [6]): 103%
- growth at 10 µM (OVCAR-5 [7]): 5%
- growth at 10 µM (SF-268): 7%
- growth at 100 µM (K562): 6%
- growth at 1 µM (HL-60(TB) [8]): 20%
- growth at 0.1 µM (LOX IMVI): 87%
- growth at 0.01 µM (SF-539): 104%
- growth at 0.01 µM (Hs-578T [9]): 92%
- growth at 0.1 µM (Malme-3M [10]): 98%
- IC50 (HMEC-1): 61 nM
- growth at 0.1 µM (KM12 [11]): 85%
- growth at 0.1 µM (MDA-MB-435): 86%
- growth at 10 µM (HCT-116): -9%
- growth at 100 µM (MCF7 [12]): -21%
- CC50 (SK-OV-3 [13]; [19]): > 100000 nM
- TGI (SK-OV-3 [13]; read-out: TGI): 2090 nM
- GI50 (SK-OV-3 [13]; read-out: pGI50 (converted)): 288 nM
- TGI (SK-OV-3 [13]; read-out: pTGI (converted)): 2090 nM
- growth at 0.1 µM (SK-MEL-28): 95%
- growth at 0.1 µM (SK-OV-3 [14]): 81%
- growth at 1 µM (NCI-H322M): 31%
- CC50 (MDA-MB-231; [19]): > 100000 nM
- TGI (MDA-MB-231; read-out: TGI): 2980 nM
- GI50 (MDA-MB-231; read-out: pGI50 (converted)): 380 nM
- TGI (MDA-MB-231; read-out: pTGI (converted)): 2950 nM
- growth at 10 µM (MCF7 [15]): 1%
- growth at 1 µM (KM12 [16]): 35%
- growth at 1 µM (A498): 43%
- growth at 0.1 µM (HL-60(TB) [17]): 103%
- IC50 [18]: < 1.28 nM
